Data: ChEMBL document CHEMBL1129436, “Novel peptidyl alpha-keto amide inhibitors of calpains and other cysteine proteases” (J Med Chem, 1996)

What was measured:
Cathepsin B [1] = target: Cathepsin B (Bos taurus, UniProt P07688); test: Inhibition of bovine cathepsin B
Method in brief: (§1)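 Bovine or human cathepsin B, assayed in 20 mM sodium acetate, pH 5.2, with 0.5 mM dithiothreitol and 2% DMSO. The two enzyme sources were used interchangeably. Ki was taken from Dixon plots, with triplicate assays plotted as 1/v versus inhibitor concentration.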

[2] = target: T1, Calpain-1 catalytic subunit (Homo sapiens, UniProt P07384); test: Inhibition of the cysteine protease human Calpain 1
T1 sequence (P07384 whole entry): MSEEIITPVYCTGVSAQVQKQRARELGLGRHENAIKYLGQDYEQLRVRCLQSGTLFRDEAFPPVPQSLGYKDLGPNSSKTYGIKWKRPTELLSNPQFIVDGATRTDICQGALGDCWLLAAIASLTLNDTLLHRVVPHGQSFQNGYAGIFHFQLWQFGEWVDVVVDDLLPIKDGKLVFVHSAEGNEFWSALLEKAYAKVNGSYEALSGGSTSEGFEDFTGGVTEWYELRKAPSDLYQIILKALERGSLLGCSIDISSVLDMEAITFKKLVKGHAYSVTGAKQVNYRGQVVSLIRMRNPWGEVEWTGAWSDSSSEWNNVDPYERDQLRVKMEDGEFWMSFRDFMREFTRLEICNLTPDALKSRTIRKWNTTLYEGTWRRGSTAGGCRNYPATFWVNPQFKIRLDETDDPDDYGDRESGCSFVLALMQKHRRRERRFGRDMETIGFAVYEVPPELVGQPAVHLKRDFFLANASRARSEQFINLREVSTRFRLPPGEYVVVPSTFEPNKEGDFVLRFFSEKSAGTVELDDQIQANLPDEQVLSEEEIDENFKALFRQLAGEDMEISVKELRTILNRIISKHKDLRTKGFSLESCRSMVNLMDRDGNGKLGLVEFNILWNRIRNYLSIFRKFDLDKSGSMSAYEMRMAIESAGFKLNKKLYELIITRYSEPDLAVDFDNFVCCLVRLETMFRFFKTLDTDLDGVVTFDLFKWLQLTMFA
Method in brief: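 Calpain assay in 25 mM Tris, pH 8.0, with 10 mM CaCl₂ and 5% DMSO. […] hydrolysis was read as initial velocity (t = 30-60 s) after a 30 s delay, at room temperature. Five or more inhibitor concentrations (not above 2 × K_obs) were used at two fixed substrate levels. Ki came from Dixon plots (1/v vs I) averaged over triplicates.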

Cathepsin B [3] = target: Cathepsin B (Homo sapiens, UniProt P07858); test: Inhibition of human cathepsin B; method in brief: as §1
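Throughout, for IC: measured as membrane permeability of platelets.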

SMILES	Ki (Cathepsin B [1])	Ki [2]	Ki (Cathepsin B [3])	IC (Rattus norvegicus)
CCNC(=O)C(=O)C(CC)NC(=O)C(CC(C)C)NC(=O)CCc1ccccc1 (stereo unspecified)	220 nM	1900 nM		
CCC(NC(=O)C(CC(C)C)NC(=O)OCc1ccccc1)C(=O)C(=O)NCCNC(=O)CCCC[C@@H]1SC[C@@H]2NC(=O)N[C@@H]21 (stereo partly specified)	660 nM	650 nM		
CC(C)CC(NC(=O)OCc1ccccc1)C(=O)NC(Cc1ccccc1)C(=O)C(=O)NCc1ccccn1 (stereo unspecified)		650 nM	800 nM	
CC(C)CC(NC(=O)C(c1ccccc1)c1ccccc1)C(=O)NC(Cc1ccccc1)C(=O)C(=O)NCCCN1CCOCC1 (stereo unspecified)		760 nM	3800 nM	
CCNC(=O)C(=O)C(CC)NC(=O)C(CC(C)C)NC(=O)c1cccnc1 (stereo unspecified)	880 nM	1300 nM		
CCC(NC(=O)C(CC(C)C)NC(=O)OCc1ccccc1)C(=O)C(=O)NCc1nc2c(c(=O)n(C)c(=O)n2C)n1C (stereo unspecified)	1700 nM	32000 nM		
CC(C)CC(NC(=O)C(c1ccccc1)c1ccccc1)C(=O)NC(Cc1ccccc1)C(=O)C(=O)NCC(O)c1ccccc1 (stereo unspecified)	240 nM	10000 nM		
CC(C)CC(NC(=O)OCc1ccccc1)C(=O)NC(Cc1ccccc1)C(=O)C(=O)NCC(O)c1cccc(Oc2ccc(Cl)c(Cl)c2)c1 (stereo unspecified)	640 nM	590 nM		
CCNC(=O)C(=O)C(CC)NC(=O)C(CC(C)C)NC(=O)C(c1ccccc1)c1ccccc1 (stereo unspecified)	550 nM	5000 nM		
CC(C)CC(NC(=O)OCc1ccccc1)C(=O)NC(Cc1ccccc1)C(=O)C(=O)NCC(O)c1ccc(N(C)C)cc1 (stereo unspecified)	310 nM	620 nM		
CCC(NC(=O)C(CC(C)C)NC(=O)OCc1ccccc1)C(=O)C(=O)NCC(O)c1cc(OC)c(OC)c(OC)c1 (stereo unspecified)	220 nM	380 nM		
CCCC(NC(=O)C(CC(C)C)NC(=O)OCc1ccccc1)C(=O)C(=O)NCC(O)c1ccccc1 (stereo unspecified)	3400 nM	7800 nM		
CCNC(=O)C(=O)C(CC)NC(=O)C(CC(C)C)NC(=O)c1nccc2ccccc12 (stereo unspecified)	220 nM	350 nM		
CCC(NC(=O)C(CC(C)C)NC(=O)OCc1ccccc1)C(=O)C(=O)NCC(OC)OC (stereo unspecified)	190 nM			
CC(C)CC(NC(=O)OCc1ccccc1)C(=O)NC(Cc1ccccc1)C(=O)C(=O)NCCCN1CCCc2ccccc21 (stereo unspecified)	140 nM	380 nM		
CCOC(CNC(=O)C(=O)C(CC)NC(=O)C(CC(C)C)NC(=O)OCc1ccccc1)OCC (stereo unspecified)	110 nM			
CC(C)CC(NC(=O)OCc1ccccc1)C(=O)NC(Cc1ccccc1)C(=O)C(=O)NCC(O)c1cccc(Oc2ccccc2)c1 (stereo unspecified)	640 nM	600 nM		

SMILES	Ki (Cathepsin B [1])	Ki [2]	Ki (Cathepsin B [3])	IC (Rattus norvegicus)
CCC(NC(=O)C(CC(C)C)NC(=O)OCc1ccccc1)C(=O)C(=O)NCCCN1CCCc2ccccc21 (stereo unspecified)	94 nM	370 nM		
CCC(NC(=O)C(CC(C)C)NC(=O)OCc1ccccc1)C(=O)C(=O)NCC(O)c1ccc2ccccc2c1 (stereo unspecified)	63 nM	350 nM		
CCC(NC(=O)C(CC(C)C)NC(=O)C(c1ccccc1)c1ccccc1)C(=O)C(=O)NCCCN1CCOCC1 (stereo unspecified)		800 nM	2300 nM	
CCNC(=O)C(=O)C(CC)NC(=O)C(CC(C)C)NC(=O)c1ccco1 (stereo unspecified)	1200 nM	850 nM		
CCNC(=O)C(=O)C(CC)NC(=O)C(CC(C)C)NC(=O)c1ccc2ccccc2n1 (stereo unspecified)	96 nM			
CC(C)CC(NC(=O)OCc1ccccc1)C(=O)NC(Cc1ccccc1)C(=O)C(=O)NCC(O)c1ccc(OCc2ccccc2)c(OCc2ccccc2)c1 (stereo unspecified)	20000 nM	480 nM		
CC(C)CC(NC(=O)OCc1ccccc1)C(=O)NC(Cc1ccccc1)C(=O)C(=O)NCC(O)c1ccc(OCc2ccccc2)cc1 (stereo unspecified)	380 nM			
CCC(NC(=O)C(CC(C)C)NC(=O)OCc1ccccc1)C(=O)C(=O)NCCc1ccccn1 (stereo unspecified)		410 nM		70 µM
CCNC(=O)C(=O)C(CC)NC(=O)C(CC(C)C)NC(=O)c1cnccn1 (stereo unspecified)	350 nM	1400 nM		
CCNC(=O)C(=O)C(CC)NC(=O)C(CC(C)C)NC(=O)N1CCOCC1 (stereo unspecified)	4300 nM	7900 nM		
CC(C)CC(NC(=O)OCc1ccccc1)C(=O)NC(Cc1ccccc1)C(=O)C(=O)NCC(O)c1cccc(C(F)(F)F)c1 (stereo unspecified)	140 nM	460 nM		
CCC(NC(=O)C(CC(C)C)NC(=O)OCc1ccccc1)C(=O)C(=O)NCC(O)c1cccc(Oc2ccccc2)c1 (stereo unspecified)	120 nM	900 nM		
CCC(NC(=O)C(CC(C)C)NC(=O)OCc1ccccc1)C(=O)C(=O)NCC(O)c1cccc(C(F)(F)F)c1 (stereo unspecified)	110 nM	350 nM		
CC(C)CC(NC(=O)OCc1ccccc1)C(=O)NC(Cc1ccccc1)C(=O)C(=O)NCC(O)c1c(F)c(F)c(F)c(F)c1F (stereo unspecified)	210 nM	700 nM		
CCC(NC(=O)C(CC(C)C)NC(=O)OCc1ccccc1)C(=O)C(=O)NCCc1cccn1C (stereo unspecified)			1200 nM	
CCCNC(=O)C(=O)C(CC)NC(=O)C(CC(C)C)NC(=O)OCc1ccccc1 (stereo unspecified)				70 µM
CCC(NC(=O)C(CC(C)C)NC(=O)C(c1ccccc1)c1ccccc1)C(=O)C(=O)NCc1ccccn1 (stereo unspecified)				88 µM

More lines, main results first:

Ki (Cathepsin B [1])	Ki [2]	Ki (Cathepsin B [3])	SMILES	IC (Rattus norvegicus)
570 nM	350 nM		CNC(=O)C(=O)C(Cc1ccccc1)NC(=O)C(CC(C)C)NC(=O)OCc1ccccc1 (stereo unspecified)	
110 nM	80 nM		CCC(NC(=O)C(CC(C)C)NC(=O)OCc1ccccc1)C(=O)C(=O)NCC(O)c1ccc(OCc2ccccc2)cc1 (stereo unspecified)	
63 nM	120 nM		CCC(NC(=O)C(CC(C)C)NC(=O)OCc1ccccc1)C(=O)C(=O)NCC(O)c1cccc2ccccc12 (stereo unspecified)	
	250 nM	300 nM	CCC(NC(=O)C(CC(C)C)NC(=O)OCc1ccccc1)C(=O)C(=O)NCc1nccc2ccccc12 (stereo unspecified)	
	110 nM	310 nM	CCC(NC(=O)C(CC(C)C)NC(=O)OCc1ccccc1)C(=O)C(=O)NCCc1cccc(OC)c1 (stereo unspecified)	
	300 nM	350 nM	CCNC(=O)C(=O)C(CC)NC(=O)C(CC(C)C)NC(=O)Cc1cccc2ccccc12 (stereo unspecified)	
120 nM	240 nM		CCC(NC(=O)C(CC(C)C)NC(=O)OCc1ccccc1)C(=O)C(=O)NCC(O)c1ccc(OC)cc1 (stereo unspecified)	
300 nM	70 nM		CCC(NC(=O)C(CC(C)C)NC(=O)OCc1ccccc1)C(=O)C(=O)NCC(O)c1cccc(Oc2cccc(C(F)(F)F)c2)c1 (stereo unspecified)	
450 nM	130 nM		CCC(NC(=O)C(CC(C)C)NC(=O)OCc1ccccc1)C(=O)C(=O)NCc1ccc2ccccc2n1 (stereo unspecified)	
210 nM	100 nM		CCC(NC(=O)C(CC(C)C)NC(=O)OCc1ccccc1)C(=O)C(=O)NCC(O)c1ccc(Oc2ccccc2)cc1 (stereo unspecified)	
230 nM	220 nM		CC(C)CC(NC(=O)OCc1ccccc1)C(=O)NC(Cc1ccccc1)C(=O)C(=O)NCCNC(=O)CCCC[C@@H]1SC[C@@H]2NC(=O)N[C@@H]21 (stereo partly specified)	
120 nM	180 nM		CC(C)CC(NC(=O)OCc1ccccc1)C(=O)NC(Cc1ccccc1)C(=O)C(=O)NCC(O)c1cccc(Oc2cccc(C(F)(F)F)c2)c1 (stereo unspecified)	
	110 nM	340 nM	CC(C)CC(NC(=O)OCc1ccccc1)C(=O)NC(Cc1ccccc1)C(=O)C(=O)NCc1ccc2ccccc2n1 (stereo unspecified)	
330 nM	280 nM		CCC(NC(=O)C(CC(C)C)NC(=O)OCc1ccccc1)C(=O)C(=O)NC (stereo unspecified)	
2100 nM	200 nM		CC(C)CC(NC(=O)OCc1ccccc1)C(=O)NC(Cc1ccccc1)C(=O)C(=O)NCC(O)c1ccc(Oc2ccccc2)cc1 (stereo unspecified)	
320 nM	230 nM		CCC(NC(=O)C(CC(C)C)NC(=O)OCc1ccccc1)C(=O)C(=O)NCC(O)c1ccc(OCc2ccccc2)c(OCc2ccccc2)c1 (stereo unspecified)	
150 nM	50 nM		CCC(NC(=O)C(CC(C)C)NC(=O)OCc1ccccc1)C(=O)C(=O)NCC(O)c1c(F)c(F)c(F)c(F)c1F (stereo unspecified)	
	310 nM	8000 nM	CCC(NC(=O)C(CC(C)C)NC(=O)OCc1ccccc1)C(=O)C(=O)NCCCN1CCc2ccccc2C1 (stereo unspecified)	
	290 nM	9900 nM	CCC(NC(=O)C(CC(C)C)NC(=O)OCc1ccccc1)C(=O)C(=O)NCCCn1ccnc1 (stereo unspecified)	
100 nM	270 nM		CCC(NC(=O)C(CC(C)C)NC(=O)OCc1ccccc1)C(=O)C(=O)NCC(O)c1cccc(Oc2ccc(Cl)c(Cl)c2)c1 (stereo unspecified)	
72 nM	330 nM		CCC(NC(=O)C(CC(C)C)NC(=O)OCc1ccccc1)C(=O)C(=O)NCC(O)c1ccc(N(C)C)cc1 (stereo unspecified)	
	130 nM	630 nM	CCC(NC(=O)C(CC(C)C)NC(=O)OCc1ccccc1)C(=O)C(=O)NCCc1ccccc1OC (stereo unspecified)	
	220 nM	4500 nM	CC(C)CC(NC(=O)OCc1ccccc1)C(=O)NC(Cc1ccccc1)C(=O)C(=O)NCCCN1CCc2ccccc2C1 (stereo unspecified)	
	19 nM	750 nM	CCCC(NC(=O)C(CC(C)C)NC(=O)OCc1ccccc1)C(=O)C(=O)NCc1ccccn1 (stereo unspecified)	
	120 nM	440 nM	CCC(NC(=O)C(CC(C)C)NC(=O)OCc1ccccc1)C(=O)C(=O)NCCc1ccc(OC)cc1 (stereo unspecified)	
